Experimental data taken from ChEMBL document CHEMBL4765453, “Phenanthrolinic analogs of quinolones show antibacterial activity against M. tuberculosis” (Eur J Med Chem, 2020).
Converted amounts (≈) assume the structure as drawn. The source made the active and inactive calls. The calls are words filed in the database; no cut-off is given here.

Legend:
[1] = system: Mycolicibacterium smegmatis; experiment: Inhibition of DNA gyrase in Mycobacterium smegmatis assessed as elongation of bacterial cells at 2 ug/ml measured after 6 hrs by DAPI/FM 4-64 staining based confocal fluorescence microscopic analysis; settings: dose 2.0 µg/ml
Outline: (§1)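 M. smegmatis is grown in 7H9, and exponential cultures are treated 6 h at 37°C. Cells are fixed 10 min in 4% PFA in PBS and stained 20 min at room temperature with 2 µg/mL DAPI and 1 µg/mL FM 4-64. Imaging is by confocal microscopy with a 60x oil objective.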

Acinetobacter baumannii = experiment: Antibacterial activity against Acinetobacter baumannii measured after 7 days by resazurin microtiter assay; format: functional; settings: 168 h, time 7 day
[2] = system: Escherichia coli ATCC 25922; experiment: Inhibition of DNA gyrase in Escherichia coli ATCC 25922 assessed as elongation of bacterial cells at 2 ug/ml measured after 1.5 hrs by DAPI/FM 4-64 staining based confocal fluorescence microscopic analysis; settings: dose 2.0 µg/ml
Outline: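 E. coli ATCC 25922 is grown in LB, and exponential cultures are treated 1.5 h at 37°C. Cells are washed in PBS, fixed 10 min in 4% PFA, and stained 20 min at room temperature with 2 µg/mL DAPI plus 1 µg/mL FM 4-64. Imaging is by confocal microscopy with a 60x oil objective.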

Mycolicibacterium aurum = experiment: Antibacterial activity against Mycobacterium aurum measured after 7 days by resazurin microtiter assay; format: functional; settings: 168 h, time 7 day
Outline: (§2)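 Resazurin microtiter assay with two-fold drug dilutions in complete 7H9 broth. Exponential-phase cells are diluted to a final OD600 of 0.005 in 7H9 without Tween. Incubation is 7 days at 37°C, then 0.01% resazurin is added and plates are held 24 h more. MIC is the lowest concentration preventing the blue-to-pink change. Each MIC is determined three times in duplicate experiments.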

[3] = system: Mycolicibacterium smegmatis; experiment: Antibacterial activity against Mycobacterium smegmatis measured after 7 days by resazurin microtiter assay; format: functional; settings: 168 h, time 7 day; outline: as §2
[4] = system: Mycobacterium tuberculosis; experiment: Antitubercular activity against Mycobacterium tuberculosis XDR measured after 7 days by resazurin microtiter assay; format: functional; settings: 168 h, time 7 day; outline: as §2
Mycobacterium marinum = experiment: Antibacterial activity against Mycobacterium marinum measured after 7 days by resazurin microtiter assay; format: functional; settings: 168 h, time 7 day; outline: as §2
Pseudomonas aeruginosa = experiment: Antibacterial activity against Pseudomonas aeruginosa measured after 7 days by resazurin microtiter assay; format: functional; settings: 168 h, time 7 day
[5] = system: Mycolicibacterium smegmatis; experiment: Inhibition of DNA gyrase in Mycobacterium smegmatis assessed as segmentation of bacterial cells at 2 ug/ml measured after 6 hrs by DAPI/FM 4-64 staining based confocal fluorescence microscopic analysis; settings: dose 2.0 µg/ml; outline: as §1
Enterobacter cloacae = experiment: Antibacterial activity against Enterobacter cloacae measured after 7 days by resazurin microtiter assay; format: functional; settings: 168 h, time 7 day
Staphylococcus aureus = experiment: Antibacterial activity against Staphylococcus aureus measured after 7 days by resazurin microtiter assay; format: functional; settings: 168 h, time 7 day
Klebsiella aerogenes = experiment: Antibacterial activity against Enterobacter aerogenes measured after 7 days by resazurin microtiter assay; format: functional; settings: 168 h, time 7 day
[6] = system: Mycobacterium tuberculosis; experiment: Antitubercular activity against Mycobacterium tuberculosis H37Rv measured after 7 days by resazurin microtiter assay; format: functional; settings: 168 h, time 7 day; outline: as §2
[7] = Solubility of compound in water; format: physicochemical; settings: buffer
[8] = system: Mycobacterium tuberculosis; experiment: Antitubercular activity against Mycobacterium tuberculosis H37Rv infected in human macrophages assessed as intracellular bacterial load at 4 times MIC measured after 6 days (reference value: 5.57 to 6.43 logCFU/ml); format: functional, Macrophage; settings: time 6 day
[9] = system: Mycobacterium tuberculosis; experiment: Antitubercular activity against Mycobacterium tuberculosis H37Rv infected in human macrophages assessed as intracellular bacterial load at 0.5 MIC measured after 6 days (reference value: 5.57 to 6.43 logCFU/ml); format: functional, Macrophage; settings: time 6 day
Klebsiella pneumoniae = experiment: Antibacterial activity against Klebsiella pneumoniae measured after 7 days by resazurin microtiter assay; format: functional; settings: 168 h, time 7 day
[10] = system: Mycobacterium tuberculosis; experiment: Antitubercular activity against Mycobacterium tuberculosis H37Rv infected in human macrophages assessed as intracellular bacterial load at 2 times MIC measured after 6 days (reference value: 5.57 to 6.43 logCFU/ml); format: functional, Macrophage; settings: time 6 day
Macrophage = experiment: Cytotoxicity against human macrophages assessed as reduction in cell viability measured after 6 days by Celltiter-glo assay; format: cell-based; settings: human, macrophage, 144 h; time 6 day
Outline: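 Infected human macrophages, with or without drug, are incubated 6 days. Viability is checked by visual inspection and by CellTiter-Glo ATP luminescence.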

[11] = system: Mycobacterium tuberculosis; experiment: Antitubercular activity against Mycobacterium tuberculosis H37Rv infected in human macrophages assessed as intracellular bacterial load at MIC measured after 6 days (reference value: 5.57 to 6.43 logCFU/ml); format: functional, Macrophage; settings: time 6 day
Vero = experiment: Cytotoxicity against African green monkey Vero cells assessed as reduction in cell viability measured after 24 to 48 hrs by Celltiter-glo assay; format: cell-based, Chlorocebus sabaeus; settings: chlorocebus sabaeus, vero; time 24-48 hrs
Outline: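 Vero cells are grown in DMEM with 10% FBS and seeded at 25000 cells/well. Compound is added at 1% final DMSO, with 24 and 48 h incubation. ATP is read by CellTiter-Glo luminescence. IC50 is the concentration giving a 50% drop in ATP signal versus the DMSO control.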

CC1COc2c(N3CCN(C)CC3)c(F)cc3c(=O)c(C(=O)O)cn1c23 (configuration not stated) [OFLOXACIN]
inhibition [1]: Active | MIC90 (Acinetobacter baumannii): 1.73 µM (≈ 0.625 µg/mL) | inhibition [2]: Active | MIC90 (Mycolicibacterium aurum): 3.46 µM (≈ 1.25 µg/mL) | MIC90 [3]: 3.46 µM (≈ 1.25 µg/mL) | MIC90 [4]: 27.6 µM (≈ 9.97 µg/mL) | MIC90 (Mycobacterium marinum): 6.92 µM (≈ 2.5 µg/mL) | MIC90 (Pseudomonas aeruginosa): 6.92 µM (≈ 2.5 µg/mL) | inhibition [5]: Active | MIC90 (Enterobacter cloacae): 6.92 µM (≈ 2.5 µg/mL) | MIC90 (Staphylococcus aureus): 1.73 µM (≈ 0.625 µg/mL) | MIC90 (Klebsiella aerogenes): 0.22 µM (≈ 0.0795 µg/mL) | MIC90 [6]: 1.73 µM (≈ 0.625 µg/mL)

CCOC(=O)c1c[nH]c2c(ccc3cccnc32)c1=O
MIC90 [6]: 24 µM (≈ 6.44 µg/mL) | solubility [7]: Insoluble

CCOC(=O)c1c[nH]c2c(ccc3c([N+](=O)[O-])cc[n+]([O-])c32)c1=O
MIC90 [6]: 39.5 µM (≈ 13 µg/mL) | solubility [7]: Insoluble

CCOC(=O)c1cn(CC)c2c(cc(N)c3cccnc32)c1=O
MIC90 [6]: 41.9 µM (≈ 13 µg/mL) | solubility [7]: Insoluble

CCn1cc(C(=O)O)c(=O)c2ccc(C)nc21 [NALIDIXIC ACID]
MIC [6]: > 50 µM

CCn1cc(C(=O)O)c(=O)c2ccc3cccnc3c21
MIC90 [6]: 47.1 µM (≈ 12.6 µg/mL) | solubility [7]: Insoluble

CCOC(=O)c1cn(CC)c2c(cc([N+](=O)[O-])c3cccnc32)c1=O
Activity [8]: 3 log10CFU/ml | MIC90 (Acinetobacter baumannii): > 100 µM | Activity [9]: 4.42 log10CFU/ml | MIC90 (Klebsiella pneumoniae): > 275 µM | MIC90 (Mycolicibacterium aurum): > 100 µM | MIC90 [3]: > 100 µM | MIC90 [4]: 4.99 µM (≈ 1.7 µg/mL) | MIC90 (Mycobacterium marinum): 0.61 µM (≈ 0.208 µg/mL) | Activity [10]: 3.1 log10CFU/ml | MIC90 (Pseudomonas aeruginosa): > 100 µM | Activity (Macrophage): Non-Toxic | Activity [11]: 3.59 log10CFU/ml | MIC90 (Enterobacter cloacae): > 275 µM | MIC90 (Staphylococcus aureus): 19.6 µM (≈ 6.69 µg/mL) | MIC90 (Klebsiella aerogenes): 314 µM (≈ 107 µg/mL) | MIC90 [6]: 4.99 µM (≈ 1.7 µg/mL) | solubility [7]: Insoluble | Activity (Vero): Non-Toxic

CCOC(=O)c1cn(C)c2c(cc(N)c3cccnc32)c1=O
MIC90 [6]: 92.1 µM (≈ 27.4 µg/mL) | solubility [7]: Insoluble

Cn1cc(C(=O)NN)c(=O)c2cc([N+](=O)[O-])c3cccnc3c21
MIC90 [6]: 20.8 µM (≈ 6.51 µg/mL) | solubility [7]: Insoluble

COc1c(N2C[C@@H]3CCCN[C@@H]3C2)c(F)cc2c(=O)c(C(=O)O)cn(C3CC3)c12 [MOXIFLOXACIN]
Activity [8]: 2.54 log10CFU/ml | Activity [9]: 4.02 log10CFU/ml | MIC90 [4]: 6.16 µM (≈ 2.47 µg/mL) | Activity [10]: 3.93 log10CFU/ml | Activity [11]: 3.77 log10CFU/ml | MIC90 [6]: 0.77 µM (≈ 0.309 µg/mL)

CCOC(=O)c1cn(C)c2c(ccc3cccnc32)c1=O
MIC90 [6]: 182 µM (≈ 51.5 µg/mL) | solubility [7]: Insoluble

CCn1cc(C(N)=O)c(=O)c2cc([N+](=O)[O-])c3cccnc3c21
MIC90 [6]: 1.25 µM (≈ 0.39 µg/mL) | solubility [7]: Insoluble

CCOC(=O)c1cn(C)c2c(cc(Cl)c3cccnc32)c1=O
MIC90 [6]: 329 µM (≈ 104 µg/mL) | solubility [7]: Insoluble

CCOC(=O)c1c[nH]c2c(ccc3ccc[n+]([O-])c32)c1=O
MIC90 [6]: 204 µM (≈ 58 µg/mL) | solubility [7]: Insoluble

O=C(O)c1c[nH]c2c(ccc3cccnc32)c1=O
MIC90 [6]: 112 µM (≈ 27 µg/mL) | solubility [7]: Insoluble

CCOC(=O)c1c[nH]c2c(cc([N+](=O)[O-])c3cccnc32)c1=O
MIC90 [6]: 329 µM (≈ 103 µg/mL) | solubility [7]: Insoluble
